The results in this text go back to ChEMBL document CHEMBL4177542, “A New Combination of a Pleuromutilin Derivative and Doxycycline for Treatment of Multidrug-Resistant Acinetobacter baumannii” (J Med Chem, 2017).

The subject of data set [1] is Acinetobacter baumannii. Description: Growth inhibition of Acinetobacter baumannii ATCC 19606 after 48 hrs by resazurin dye based microdilution method. The class given is functional. As to conditions: ATCC 19606 = CIP 70.34 = JCM 6841, 48 h. Summed up:
(§1)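 A. baumannii ATCC 19606 grown in tryptic soy broth, 37 °C with shaking, to mid-log (OD 0.5). Cultures treated with serial dilutions of inhibitor (DMSO stock 1 mg/100 μL), 48 h at 37 °C. Resazurin then added, 1 h at 37 °C with shaking. MIC is the lowest concentration staying blue; MBC is blue retained over 4 h, with CFU plating if needed (99.9% kill).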
On the technique in general: Resazurin is reduced to fluorescent resorufin, in cell work by metabolically active cells.

For data set [2], the system named is Acinetobacter baumannii. Description: Bactericidal activity against Acinetobacter baumannii ATCC 19606 after 48 hrs by resazurin dye based microdilution method. The class given is functional. As to conditions: ATCC 19606 = CIP 70.34 = JCM 6841, 48 h, read-out: MBC99.9. The gist of the method: as §1
The test system of data set [3] is Acinetobacter baumannii. As to the kind of experiment: Synergistic bactericidal activity against Acinetobacter baumannii ATCC 19606 at 60:1 compound to doxycycline ratio after 48 hrs by resazurin dye based microdilution broth checkerboard method. Format: functional. As to conditions: ATCC 19606 = CIP 70.34 = JCM 6841, 48 h, read-out: MBC99.9. The gist of the method: (§2)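 Checkerboard broth microdilution of drug pairs in tryptic soy broth on mid-log cultures (OD 0.5), 48 h at 37 °C. Growth read by resazurin (pink growth, blue no growth). MBC is blue retained over 4 h, CFU plating where needed. ΣFIC = C_A/MIC_A + C_B/MIC_B, taken at the growth/no-growth interface wells; ΣFIC <0.5 counts as synergy.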

In data set [4] the test system is Acinetobacter baumannii. Description: Synergistic bactericidal activity against Acinetobacter baumannii ATCC 19606 at 35:1 compound to doxycycline ratio after 48 hrs by resazurin dye based microdilution broth checkerboard method. The class given is functional. As to conditions: ATCC 19606 = CIP 70.34 = JCM 6841, 48 h, read-out: MBC99.9. The gist of the method: as §2

Data set [5] has as its system Acinetobacter baumannii. Description: Synergistic bactericidal activity against Acinetobacter baumannii ATCC 19606 at 2:1 compound to doxycycline ratio after 48 hrs by resazurin dye based microdilution broth checkerboard method. Format: functional. As to conditions: ATCC 19606 = CIP 70.34 = JCM 6841, 48 h, read-out: MBC99.9. The gist of the method:
as §2

Data set [6] deals with Acinetobacter baumannii. As to the kind of experiment: Synergistic antibacterial activity against multidrug-resistant Acinetobacter baumannii ATCC […] at 60:1 compound to doxycycline ratio after 48 hrs by resazurin dye based microdilution broth checkerboard method. Format: functional. Conditions: ATCC BAA 18002, 48 h. Summed up:
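Microdilution broth checkerboard of the compound combined with doxycycline, using the resazurin broth method (48 h, 37 °C, blue = no growth). ΣFIC = C_A/MIC_A + C_B/MIC_B, taken at the growth–no growth interface wells; ΣFIC below 0.5 is scored as synergy. MBC for the fixed-ratio combinations read as the 4 h resazurin endpoint.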

Data set [7] deals with Klebsiella pneumoniae. As to the kind of experiment: Synergistic antibacterial activity against Klebsiella pneumoniae ATCC 8047 at 35:1 compound to doxycycline ratio after 48 hrs by resazurin dye based microdilution broth checkerboard method. Format: functional. Conditions: ATCC 8047, 48 h. Summed up:
as §2

Data set [8] has as its system Escherichia coli. Description: Synergistic bactericidal activity against Escherichia coli ATCC 10798 at 60:1 compound to doxycycline ratio after 48 hrs by resazurin dye based microdilution broth checkerboard method. Format: functional. As to conditions: ATCC 10798, 48 h, read-out: MBC99.9. The gist of the method:
as §2

Data set [9] deals with Escherichia coli. Description: Synergistic antibacterial activity against Escherichia coli ATCC 10798 at 2:1 compound to doxycycline ratio after 48 hrs by resazurin dye based microdilution broth checkerboard method. Conditions: ATCC 10798, 48 h. Format: functional. The gist of the method: as §2
For data set [10], the system named is Pseudomonas aeruginosa. Description: Synergistic antibacterial activity against Pseudomonas aeruginosa ATCC 27853 at 60:1 compound to doxycycline ratio after 48 hrs by resazurin dye based microdilution broth checkerboard method. The class given is functional. Conditions: ATCC 27853, 48 h. The gist of the method: as §2
Data set [11] concerns Pseudomonas aeruginosa. Description: Growth inhibition of Pseudomonas aeruginosa ATCC 27853 at 2:1 compound to doxycycline ratio after 48 hrs by resazurin dye based microdilution method. The class given is functional. Conditions: ATCC 27853, 48 h. Summed up: as §2
Data set [12] has as its system Pseudomonas aeruginosa. Description: Growth inhibition of Pseudomonas aeruginosa ATCC 27853 after 48 hrs by resazurin dye based microdilution method. Conditions: ATCC 27853, 48 h. Format: functional. The gist of the method:
(§3)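 Broth microdilution in tryptic soy broth. Mid-log cultures (OD600 0.5) treated with serial dilutions from a DMSO stock (1 mg per 100 μL) for 48 h at 37 °C. Resazurin (stock 0.02%) then added for 1 h at 37 °C. MIC is the lowest concentration staying blue; MBC is blue retained over 4 h (99.9% kill), with CFU plating when needed.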

Data set [13] concerns Staphylococcus aureus. Description: Synergistic antibacterial activity against Staphylococcus aureus ATCC 25923 at 2:1 compound to doxycycline ratio after 48 hrs by resazurin dye based microdilution broth checkerboard method. As to conditions: ATCC 25923, 48 h. Format: functional. The gist of the method: as §2
In data set [14] the test system is Staphylococcus aureus. As to the kind of experiment: Bactericidal activity against Staphylococcus aureus ATCC 25923 after 48 hrs by resazurin dye based microdilution method. Format: functional. Conditions: ATCC 25923, 48 h, read-out: MBC99.9. Summed up: as §3
Data set [15] has as its system Mycobacterium tuberculosis. As to the kind of experiment: Synergistic bactericidal activity against Mycobacterium tuberculosis H37Rv at 2:1 compound to doxycycline ratio after 48 hrs by resazurin dye based microdilution broth checkerboard method. Format: functional. As to conditions: read-out: MBC99.9.
Data set [16] relates to Mycobacterium tuberculosis. As to the kind of experiment: Bactericidal activity against Mycobacterium tuberculosis H37Rv after 48 hrs by resazurin dye based microdilution method. The class given is functional. As to conditions: read-out: MBC99.9.
The test system of data set [17] is Acinetobacter baumannii. Description: Potentiation of doxycycline-induced antimicrobial activity against Acinetobacter baumannii ATCC 19606 at 0.78 ug/ml in presence of 0.025 ug/ml doxycycline by microdilution broth checkerboard method. Format: functional, ATCC 19606 = CIP 70.34 = JCM 6841. Summed up:
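A. baumannii ATCC 19606 in a broth microdilution checkerboard with doxycycline, 96 concentration combinations. ΣFIC = C_A/MIC_A + C_B/MIC_B, taken for wells at the growth/no-growth interface; ΣFIC <0.5 counts as synergy.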
On the technique in general: Dilution methods test growth across graded concentrations, often in twofold steps.

Data set [18] is described as follows: Safety index, ratio of compound IC50 to valnemulin IC50 for African green monkey Vero cells. The class given is ADME, cell-based. As to conditions: chlorocebus sabaeus, read-out: Ratio IC50.
The test system of data set [19] is Acinetobacter baumannii. Description: Synergistic antibacterial activity against Acinetobacter baumannii ATCC 19606 infected in C57BL/6 mouse assessed as survival rate at compound to doxycycline ratio of 35:1 at 20 mg/kg, ip administered as single dose measured for 5 days (reference value: <20%). Format: functional. Conditions: ATCC 19606 = CIP 70.34 = JCM 6841, ip, 120 h. Summed up:
(§4)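 C57BL/6 mice (n = 5 per group; 4 untreated controls) infected intraperitoneally with A. baumannii ATCC19606 grown at 37 °C and collected by centrifugation, at a dose giving 75% death. Single intraperitoneal dose (2 to 60 mg/kg) given 1 h after infection. Mice monitored for 5 days, with death as the end point; survival rate recorded.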

In data set [20] the test system is Acinetobacter baumannii. Description: Synergistic antibacterial activity against Acinetobacter baumannii ATCC 19606 infected in C57BL/6 mouse assessed as survival rate at compound to doxycycline ratio of 35:1 at 4 mg/kg, ip administered as single dose measured for 5 days (reference value: <20%). Format: functional. Conditions: ATCC 19606 = CIP 70.34 = JCM 6841, ip, 120 h. Summed up: as §4

In data set [21] the test system is Acinetobacter baumannii. As to the kind of experiment: Synergistic antibacterial activity against Acinetobacter baumannii ATCC 19606 infected in C57BL/6 mouse assessed as survival rate at compound to doxycycline ratio of 35:1 at 2 mg/kg, ip administered as single dose measured for 5 days (reference value: <20%). Conditions: ATCC 19606 = CIP 70.34 = JCM 6841, ip, 120 h. Format: functional. The gist of the method:
as §4

The subject of data set [22] is Acinetobacter baumannii. As to the kind of experiment: Antibacterial activity against Acinetobacter baumannii ATCC 19606 infected in C57BL/6 mouse assessed as survival rate at 20 mg/kg, ip administered as single dose measured for 5 days (reference value: <20%). Format: functional. As to conditions: ATCC 19606 = CIP 70.34 = JCM 6841, ip, 120 h. The gist of the method:
as §4

The test system of data set [23] is Acinetobacter baumannii. As to the kind of experiment: Antibacterial activity against Acinetobacter baumannii ATCC 19606 infected in C57BL/6 mouse assessed as survival rate at 4 mg/kg, ip administered as single dose measured for 5 days (reference value: <20%). Format: functional. As to conditions: ATCC 19606 = CIP 70.34 = JCM 6841, ip, 120 h. Summed up: as §4

Data set [24] in a line: Efflux ratio of apparent permeability in human Caco2 cells. As to conditions: Caco-2. The class given is ADME, cell-based. (In general: Passage across Caco-2 layers is used to estimate intestinal permeability.)

The structures appear in SMILES notation. ≈ marks a conversion by molar mass, not a printed value.

As a reminder, the MIC is the smallest concentration in the dilution series that meets the test's criterion for growth inhibition. Broadly, the efflux ratio is a quotient of directional permeabilities that is used to spot active efflux. On to `C=C[C@]1(C)C[C@@H](OC(=O)CSC(C)(C)CNC(=O)[C@H](N)C(C)C)[C@]2(C)[C@H](C)CC[C@]3(CC[C@@H](O)[C@H]32)[C@@H](C)[C@@H]1O`, for which the MIC in data set [1] was 1.75 µg/mL (≈ 3.09 µM); in [6], 1.56 µg/mL; in [7], 0.78 µg/mL; in data set [9], 0.25 µg/mL; in data set [10], 12.5 µg/mL; in [11], 6.25 µg/mL. Also, the MIC in data set [12] is over 25 µg/mL; in [13] it was 12.5 µg/mL. The MBC in data set [2] was 3.13 to 6.25 µg/mL (≈ 5.52 to 11 µM); in data set [3] it was 2 µg/mL; in [4] it was 2 µg/mL; in data set [5], 2 µg/mL; in data set [8], 1.56 µg/mL; in [14], 25 µg/mL (≈ 44.1 µM). In addition, the MBC in data set [15] came to 6.25 µg/mL; in [16] it was 6.25 µg/mL (≈ 11 µM). Besides, the “fractional inhibitory concentration index (FICI)” value in data set [17] is recorded as 0.25 - 0.37. The selectivity ratio in data set [18] came out at 2.85. For the same compound, the survival at 20 mg/kg in data set [19] and in data set [22] was 100% in each case. Moreover, the survival at 4 mg/kg in data set [20] is 100%; in [23], 80%. In addition, in [21], the survival at 2 mg/kg was determined as 60%. In addition, the efflux ratio in [24] was determined as 5.
